Screen size: about 210,000 compounds; about 220 (0.1%) were called active. The sample as a whole holds a higher share of actives than the screen did. A number with no mark means an inactive call.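 The calls were made as follows: active = signal enhancement of 30% or more; inactive = the rest.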
target: E3 ubiquitin-protein ligase Mdm2 (Homo sapiens) (UniProt Q00987); assay: MDM2-luciferase reporter signal enhancers, primary screen, MDM2 E3 ligase inhibitor project, cell-based, luminescence, 1536-well (AID 1230); conditions: cell-based MDM2 ubiquitination luciferase reporter, 2 h; at 5 µM; active compounds read high; 0 = plate control, 100 = twice control, blank-subtracted;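 also: luminescence tracks abundance of the self-degrading MDM2-luciferase fusion protein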
How it was run: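 System: stable MDM2–luciferase fusion reporter cells / Input: 2000 cells seeded into each well / Schedule: 4 h settle plus 2 h compound, 37 °C / Compound: single-point 5 µM / Buffer or medium: cells held in DMEM / Benchmarks: control and blank well means / Evaluation: percent signal gain over controls, blank-subtracted / Measured by: luciferase luminescence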

Chain of E3 ubiquitin-protein ligase Mdm2 (Homo sapiens) (Q00987 whole entry, looked up, the tested form may be a part): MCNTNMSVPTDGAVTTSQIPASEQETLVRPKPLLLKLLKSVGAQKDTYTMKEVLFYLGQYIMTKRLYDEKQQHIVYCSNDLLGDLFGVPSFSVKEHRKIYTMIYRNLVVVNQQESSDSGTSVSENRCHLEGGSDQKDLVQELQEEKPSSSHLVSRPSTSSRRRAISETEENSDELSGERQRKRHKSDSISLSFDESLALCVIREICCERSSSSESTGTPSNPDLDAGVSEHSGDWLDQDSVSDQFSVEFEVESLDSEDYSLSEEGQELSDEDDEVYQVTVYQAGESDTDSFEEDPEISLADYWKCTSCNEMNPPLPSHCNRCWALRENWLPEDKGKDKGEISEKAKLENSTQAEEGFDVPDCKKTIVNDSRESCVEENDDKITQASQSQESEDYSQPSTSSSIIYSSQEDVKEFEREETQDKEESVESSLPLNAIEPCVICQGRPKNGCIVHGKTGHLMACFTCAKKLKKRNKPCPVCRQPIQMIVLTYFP

SMILES | signal enhancement
Cc1ccc2c(C)c(C(=O)N3CCC(N4CCC(C(=O)NC5CC5)CC4)CC3)oc2c1 | -9.89%
COc1ccc(NC(=O)CSc2ncnc3[nH]ncc23)cc1 | -3.15%
COC(=O)c1scc(S(=O)(=O)C(C)(C)C)c1-n1cccc1 | -17%
Cc1cc(C)nc(S/C=C/C(=O)c2ccccc2)n1 | 45.8% (active)
Cc1nc(-c2ccccc2)sc1-c1nnc(C2CC2)o1 | -9.04%
CC(C)C[C@H](CO)Nc1nc(N(C)c2cccc(Cl)c2)c2ncn(C(C)C)c2n1 | 10%
FC(F)(F)c1nc(-c2ccccc2)ncc1-c1nnnn1-c1ccccc1 | -9.19%
Cc1ccc(/C=C/C(=O)O)cc1S(=O)(=O)N1CCC(Cc2ccccc2)CC1 | -0.26%
O=C1NNC(c2ccccc2)=N/C1=C\c1ccc(Cl)cc1 | -9.72%
CSc1nnnn1-c1c(C)cc(C)cc1C | -3.25%
CC1CN(c2nc(Nc3ccccc3)nc(N)c2[N+](=O)[O-])CC(C)O1 (configuration not stated) | -20.6%
CCCC(=O)Nc1nnc(-c2ccccc2)o1 | -6.24%
Cc1onc(-c2ccc(Cl)cc2)c1-c1ccnn1S(=O)(=O)c1ccc(Cl)cc1 | -0.58%
COc1c(N2CCN(C(=S)Nc3ccccc3F)C(C)C2)c(F)cc2c(=O)c(C(=O)O)cn(C3CC3)c12 (configuration not stated) | 0.25%
O=C(NN1C(=O)C2C(C1=O)C1C=CC2C12CC2)c1ccccc1Cl (configuration not stated) | -6.98%
COc1ccc(COCC(O)CN2CCC(C(N)=O)CC2)cc1 (configuration not stated) | -1.62%
CNC(=S)NNC(=O)c1oc2nc(-c3ccccc3)cc(-c3ccco3)c2c1N | -16.3%
CCN(CC)CCn1c(N)c(S(=O)(=O)c2ccccc2)c2nc3ccccc3nc21 | -7.92%
COc1cc(NC(=O)c2ccc(CNc3c(N4CCCC4)c(=O)c3=O)cc2)cc(OC)c1OC | -5.93%
COc1ccc(Cc2cc(-c3ccc(F)cc3)n[nH]c2=O)cc1 | -10.5%
Cc1nc(SCC(=O)c2ccccc2)c([N+](=O)[O-])[nH]1 | -9.82%
O=C(Nc1ccc(F)cc1)c1cc2c(s1)CCCC2 | -16.8%
CS(=O)(=O)c1ccc(Cl)c(NC(=O)Nc2ccccc2)c1 | -9.46%
O=c1oc(-c2ccccc2NS(=O)(=O)c2ccc(Cl)cc2)nc2ccccc12 | -16.5%
Cc1nc(SCc2ccc(F)cc2)c([N+](=O)[O-])[nH]1 | 30.6% (active)

SMILES | signal enhancement
N#Cc1ccc(Oc2ccc(C(F)(F)F)cc2NC(=O)c2ccc(F)cc2)cc1 | -13.7%
C/C(=N\NC(=O)c1cccnc1)c1ccc(-c2ccccc2)cc1 | -9.97%
O=C(NCCC1=CCCCC1)c1ccc(Cl)c([N+](=O)[O-])c1 | 59.6% (active)
C/C=C\C=C\C(=O)N1CC2(CC(c3cccc(NC(=O)/C(C)=C\C)c3)=NO2)C[C@H]1C(N)=O (some centres not stated) | -14.1%
Cn1nc(C(C)(C)C)c(NC(=O)c2sccc2Cl)c1C(C)(C)C | -2.73%
C/C(=N/Nc1nc(-c2ccccc2)c(CC(=O)O)s1)c1ccccc1 | -20.1%
O=C(NCC1CCCO1)c1cc(-c2ccccc2)nc2ccccc12 (configuration not stated) | -4.98%
CCCN(c1ccc(C)cc1)c1nc(=O)c2cccnc2s1 | -10%
CC1=NOC(=O)/C1=C\c1ccccc1 | -4.01%
Cc1noc(C)c1-c1nc(CSc2ccc(Cl)cc2)no1 | -16.2%
CCS(=O)(=O)Nc1cc(C(=O)OC)ccc1C(=O)OC | -8.23%
Cn1c2ccc(F)cc2c2nnc(NN)nc21 | -2.02%
Cc1ccc(NC(=O)OCc2cncs2)cc1 | -21.3%
COc1ccc(/C=C/C(=O)Nc2ccc3c(c2)OCCO3)cc1OC | -7.44%
O=C(NCCCn1ccnc1)C(=O)NCC1OCCN1S(=O)(=O)c1cc(F)ccc1F (configuration not stated) | -1.11%
COc1cc(C(CCN2CCN(c3ccccc3)CC2)c2c(OC)cc(OC)c3ccc(=O)oc23)cc(OC)c1OC (configuration not stated) | 17.2%
S=C(NNC(=S)NC1CC2CCC1C2)NC1CC2C=CC1C2 (configuration not stated) | -3.28%
O=C(C[n+]1cc(-c2ccc(Cl)c(Cl)c2)n2c1CCC2)c1cccs1 | -2.63%
CNC(=O)C(NC(=O)c1ccccc1)=C(C)C | -12.3%
CCn1c(SCC(=O)N/N=C/c2ccncc2)nc2ccccc21 | -15.7%
COc1ccc(CNC(=O)C(Cc2ccccc2)n2cccc2)cc1 (configuration not stated) | -4.92%
O=C1C2C3C=CC(C3)C2C(=O)N1c1ccc(S(=O)(=O)Nc2nccs2)cc1 (configuration not stated) | -8.32%
Cc1cc(C)cc(OCC(=O)NNC(=O)c2cc3ccccc3oc2=O)c1 | 1.34%
Cc1cccc(-[n+]2c(-c3cccc(Br)c3)[nH]c3nc4ccccc4nc32)c1 | -76.7%
CCOC(=O)CC1C(=O)NCCN1c1nc2c(C)cccn2c(=O)c1/C=C1\SC(=S)N(C(C)CC)C1=O (configuration not stated) | -24.8%

SMILES | signal enhancement
CC(=O)c1ccc2c(c1)OCCOCCOc1ccc(C(C)=O)cc1OCCOCCO2 | -8.95%
CCc1cc2c(=O)c(-c3nc4ccccc4n3C)c(CCCC(=O)O)oc2cc1OC(=O)C(C)(C)C | 32.3% (active)
O=S(=O)(c1ccccc1)N1CN(Cc2ccc(F)cc2)c2nc3ccccc3nc21 | -0.23%
COc1ccc2c(CC(=O)OCC(=O)NC(N)=O)coc2c1 | 0.56%
COc1cccc(C(=O)Oc2cc(C)[nH]c(=O)c2[N+](=O)[O-])c1 | -90.1%
CCOC(=O)c1oc2c(CN3CCN(CCO)CC3)c(O)c(CC)cc2c(=O)c1-c1nc2ccccc2s1 | -10.7%
COc1ccc(NC(=O)/C(Cl)=C(/Cl)S(=O)Cc2ccc(C)cc2)cn1 (configuration not stated) | 72.4% (active)
CCOC(=O)Cn1c(N)c(C(=O)OC)sc1=S | -0.11%
COc1ccc(/C=C/C(=O)Nc2ccc(C34CC5CC(CC(O)(C5)C3)C4)cc2)cc1OC | 45.6% (active)
COc1ccc(OC)c(NC(=O)N[C@H](Cc2ccccc2)C(=O)NN)c1 | -4.05%
O=c1[nH]n(-c2cccc(Cl)c2)c2ncccc12 | -4.4%
CCC1(C)Cc2c(sc3nc(SC)[nH]c(=O)c23)CO1 (configuration not stated) | -9.94%
Cc1cc([N+](=O)[O-])nn1Cc1ccc(F)cc1 | -10.9%
Cn1c(CSCC(=O)Nc2ccccc2)nnc1SCc1ccccc1 | -7.31%
Cc1c(C(=O)N(Cc2ccccc2)Cc2cccnc2)cnn1-c1ccc(F)cc1 | -11.7%
CC(=O)c1ccc(S(=O)(=O)N2CCN(C(=O)/C=C/c3ccc4ccccc4n3)CC2)cc1 | -8.84%
CCC/C(C)=N\Nc1nc2c(c(=O)n(C)c(=O)n2C)n1C | -9.83%
O=C1N=C(N2CCc3ccccc3C2)S/C1=C\c1ccc(O)cc1 | -10.4%
COc1ccc(CS(=O)/C(Cl)=C(/Cl)C(=O)Nc2ccc(OC)nc2)cc1 (configuration not stated) | 53.8% (active)
COCc1cc(=O)oc2cc(NS(=O)(=O)c3ccc(C)cc3)ccc12 | -14.3%
CCCN(CCC)C(=S)Nc1cc(C(=O)OC)ccc1C(=O)OC | 39.1% (active)
COCCNc1nc(-c2ccccc2)nc2c1oc1ccccc12 | -11.4%
O=C(Nc1nnc(-c2ccc(Cl)cc2)o1)c1ccccc1Br | 108% (active)
CCS(=O)(=O)c1cc([N+](=O)[O-])c(Sc2ccccc2N)s1 | -43.9%
Cc1cccc(C)c1Nc1c(-c2ccccc2O)nc2ncccn12 | -18.4%

SMILES | signal enhancement
COc1ccc(/C=C/C(=O)Nc2cccnc2)cc1OC | -3.38%
OCC1(Cc2ccccc2C(F)(F)F)CCN(Cc2ccncc2)CC1 | -8.35%
COc1ccc(NC2=CC(=S)NC(C)(C)C2)cc1 | -2.53%
O=c1[nH]c2cccnc2n1-c1ccc([N+](=O)[O-])cc1 | -12%
O=C(CCN1C(=O)c2ccccc2C1=O)NNC(=O)c1ccc(Cl)cc1Cl | -8.02%
CCCCCCCCCCCCN1C(=O)CSC1c1cccnc1 (configuration not stated) | -5.41%
COC(=O)C1=C(N)Oc2cc(C)[nH]c(=O)c2C1c1ccc(Cl)cc1 (configuration not stated) | -10.2%
Cn1nnc2cc(C(=O)NCCC3=CCCCC3)ccc21 | -41.3%
Clc1ccc(C[n+]2cc(-c3ccc(Cl)cc3)n3c2CCC3)cc1 | -12.4%
CCc1ccccc1N1CN(Cc2ccco2)CNC1=S | 2.19%
COC(=O)/C=C(\Oc1ccccc1)C1(O)CCCCC1 | -12%
O=C(CCc1ccccc1)NNc1ccc(F)cc1 | -12.4%
COc1ccc(C(=O)Nc2ccc(NC(=O)C(C)C)nc2)cc1 | -20.6%
O=C(CCS(=O)(=O)Cc1ccccc1F)NCCCN1CCCCC1 | 35.1% (active)
O=C(N/N=C/c1ccccn1)c1cccnc1 | -13%
CCN(CC)CCn1cnc2c1c(=O)n(CCOC(=O)c1cc(OC)c(OC)c(OC)c1)c(=O)n2C | 2.01%
CC(=O)NNC(=O)c1csc(Cc2c(Cl)sc3ccc(Cl)cc23)n1 | -2.59%
Cn1cccc1/C=N/NC(=O)CNc1cccc2ccccc12 | -9.96%
O=C(NC(=O)c1cc(OCC(F)(F)F)ccc1OCC(F)(F)F)Nc1ccccc1 | -3.24%
CC(C)(C)c1cc(NC(=O)NN2CCOCC2)nn1-c1c(Cl)cc(Cl)cc1Cl | -17.5%
CN(Cc1nc(-c2cnccn2)no1)Cc1n[nH]c2c1CCCCC2 | -8.5%
Oc1c(CN2CCN(c3ccc(F)cc3)CC2)cc(Cl)c2cccnc12 | 9.75%

— PubChem BioAssay AID1230 (PCMD, 2008)
